Measured values pooled from the literature.
LRRK2: Leucine-rich repeat serine/threonine-protein kinase 2 (LRRK2, Homo sapiens, UniProt Q5S007)
Ephx2: Bifunctional epoxide hydrolase 2 (Ephx2, Rattus norvegicus, UniProt P80299)
MAPK14: Mitogen-activated protein kinase 14 (MAPK14, Homo sapiens, UniProt Q16539)
PDE3A: cGMP-inhibited 3',5'-cyclic phosphodiesterase 3A (PDE3A, Homo sapiens, UniProt Q14432)

C[C@@H]1Cc2ccccc2N1C(=O)NCCCCN(C)[C@@H]1Cc2cccc3[nH]c(=O)n(c23)C1 has an IC50 of 35.8 nM (5-hydroxytryptamine receptor 1A (HTR1A, Homo sapiens, UniProt P08908); ligand displacement, radioligand).
Cc1cnc(-c2ccc(-c3ccc(NC(=O)Nc4c(F)cc(F)cc4F)cc3F)c3c2C(=O)NC3)[nH]1 has an IC50 of 13.4 nM (LRRK2; enzyme activity, inhibitor).
The IC50 of CCOCc1nc(O)c(-c2nnc(Cc3ccc(Cl)cn3)o2)c(O)c1-c1c(OC)cccc1OC is reported as over 30000 nM (Alpha-2C adrenergic receptor (ADRA2C, Homo sapiens, UniProt P18825); ligand displacement, radioligand).
For CC(O)C(C)C(=O)N1CCC(NC(=O)Nc2ccc(OC(F)(F)F)c(F)c2)CC1 (centres unmarked), the IC50 was 4.3 nM (Ephx2; enzyme activity, inhibitor).
The IC50 of CCCC[C@H](NC(=O)[C@H](C)c1c(C)[nH]c2ccc(O)cc12)c1ncc(-c2cc3ccccc3nc2OC)[nH]1 is reported as 8650 nM (Prostaglandin E2 receptor EP3 subtype (PTGER3, Homo sapiens, UniProt P43115); enzyme activity).
For CC(C)(C)n1nc(-c2cnc3cc(OC4CC4)ccc3c2)c(C(N)=O)c1N, the IC50 was over 10000 nM (MAPK14; cell-free assay).
CSc1ccc(/C=C2/C(C)=C(CC(=O)O)c3cc(F)ccc32)cc1 has an IC50 of over 100000 nM (PDE3A; enzyme activity, inhibitor).
COc1ccc2c(Oc3ccc4c(C(=O)Nc5ccccc5N)cccc4c3)ccnc2c1 gave an IC50 of over 500 nM (MAPK14; enzyme activity, inhibitor).
CN(C)CCC=C1c2ccccc2CCc2ccccc21 has an IC50 of 25400 nM (Estrogen receptor (ESR1, Homo sapiens, UniProt P03372); reporter gene, antagonist).
CN1CCN(c2ccc(Nc3ncc4cc(C#N)c(=O)n(C5CCCC5)c4n3)cc2)CC1 has an IC50 of 245 nM (Mitogen-activated protein kinase kinase kinase kinase 4 (MAP4K4, Homo sapiens, UniProt O95819); enzyme activity, inhibitor).
With CC1=CC[C@@H](C(C)(C)O)CC1 the IC50 was 9350 nM (Urease subunit beta (ureB, Helicobacter pylori, UniProt P69996); enzyme activity in cells, inhibitor, absorbance).
With CCN1CCN(c2c(Cl)cccc2NC(=O)c2ccc(Br)o2)CC1 the IC50 was over 20000 nM (MAPK14; enzyme activity, inhibitor).
N#C/C(=C\c1ccc(O)c(O)c1)C(=O)OC/C=C/c1ccccc1 has an IC50 of 231 nM (Leucine-rich repeat serine/threonine-protein kinase 2 (LRRK2, Homo sapiens, UniProt Q5S007, G2019S); enzyme activity, inhibitor, radiometric).
CC(C)(C)n1nc(-c2ccc3nc(OC4CC4)ccc3c2)c(C(N)=O)c1N gave an IC50 of over 10000 nM (Death-associated protein kinase 3 (DAPK3, Homo sapiens, UniProt O43293); cell-free assay).
For CNC(=O)c1cc2c(Oc3ccc(NC(=O)C4(C(=O)Nc5ccc(F)cc5)CC4)cc3)ccnc2cc1OC, the IC50 was 43 nM (Macrophage-stimulating protein receptor (MST1R, Homo sapiens, UniProt Q04912); enzyme activity, inhibitor, radiometric).
CCC(C)(O)C(=O)N1CCC(NC(=O)Nc2ccc(OC(F)(F)F)c(F)c2)CC1 (centres unmarked) has an IC50 of 10.6 nM (Ephx2; enzyme activity, inhibitor).
With O=C(/C=C/c1ccc(O)c(O)c1)O[C@H](Cc1ccc(O)c(O)c1)C(=O)O the IC50 was 1870 nM (LRRK2; enzyme activity, inhibitor, radiometric).
For COc1cc(C[C@H]2C(=O)OC[C@@H]2Cc2ccc(OC)c(OC)c2)ccc1O, the IC50 was over 20000 nM (PDE3A; enzyme activity, inhibitor).
CC(C)C[C@H](NC(=O)[C@H]1O[C@@H]1C(=O)O)C(=O)NCCCCN=C(N)N has an IC50 of 735 nM (Dipeptidyl peptidase 1 (CTSC, Homo sapiens, UniProt P53634); enzyme activity, inhibitor).
The IC50 of Cc1ccc(NC(=O)c2cccc(N(C)C)c2)cc1NC(=O)c1ccc(O)cc1 is reported as 300 nM (MAPK14; enzyme activity, inhibitor, ADP detection).
